PMI act satM6P – activators of human phosphomannose isomerase at near-saturating mannose 6-phosphate; P34949; coupled PMI enzyme assay, resazurin fluorescence, 20 min; active compounds read high; 1 = untreated enzyme, 0 = substrate-free blank; activation factor at 20 µM; hit rate 0.34% among 190,000; AID 1216;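 active = activation factor of 2 or more at 20 µM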
Target sequence (P34949 whole entry, looked up): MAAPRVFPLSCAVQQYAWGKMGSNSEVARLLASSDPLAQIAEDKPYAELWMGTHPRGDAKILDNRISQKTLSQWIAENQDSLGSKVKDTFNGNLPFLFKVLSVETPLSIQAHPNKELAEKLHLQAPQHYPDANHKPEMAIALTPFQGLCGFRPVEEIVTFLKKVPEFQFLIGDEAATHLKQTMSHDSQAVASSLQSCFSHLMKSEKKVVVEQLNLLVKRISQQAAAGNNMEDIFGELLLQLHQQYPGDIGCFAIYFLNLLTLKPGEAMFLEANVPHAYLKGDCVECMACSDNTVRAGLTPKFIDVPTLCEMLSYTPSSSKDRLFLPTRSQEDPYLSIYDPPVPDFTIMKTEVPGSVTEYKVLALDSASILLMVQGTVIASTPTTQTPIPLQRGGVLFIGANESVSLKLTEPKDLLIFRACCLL
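Test system: Human PMI in coupled enzyme assay | Input: 15 ng/mL PMI | Medium: HEPES-buffered pH 7.4 with magnesium and detergent | Compound: One concentration, 20 µM, in 1% DMSO | Incubation: Enzyme reaction with compound 20 min at room temperature | Detection: Diaphorase-driven resazurin-to-resorufin fluorescence, excitation 544, emission 590 nm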
HCT116 PTEN-null – PTEN-deleted cell growth suppression | hit rate 1.2% among 140,000 | viability, % at 10 µM | HCT116 PTEN-null viability, CellTiter-Glo, 60 h; active compounds read low;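 active = viability at or below a set limit, 4 SD under the median of all tested compounds, cut at about 3.7% in these data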;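 also: PTEN knockout HCT116 line with beta catenin targeted HCT116 as companion control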
L major viab – Leishmania major promastigote growth inhibition | Leishmania major promastigotes, resazurin fluorescence viability | inhibition, % at 10 µM | AID 1063 | hit rate 9% among 200,000; in the data active = inhibition above about 50%;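 also: promastigotes grown with compound for 44 hours at 28 °C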
bCat KO growth – beta-catenin-lacking colon tumor cell growth suppression; HCT116 beta-catenin knockout viability, CellTiter-Glo, 60 h; active compounds read low; viability, % at 10 µM; hit rate 1.5% among 140,000;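 active = viability at or under a set limit, the compound median less 4 SD, cut at about 6% in these data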;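 also: 0% = Hyamine 1622 control at 20 µM and 100% = untreated cell control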
PMI act – phosphomannose isomerase (human) activation. P34949. purified human PMI, coupled resazurin fluorescence, 20 min; active compounds read high; 1 = vehicle control, 0 substrate-free wells. activation factor at 20 µM. hit rate 0.005% among 190,000. AID 1214;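 active = activation factor of 2 or more at 20 µM, relative to plate controls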
The depositor's hits bear a star; x = not tested or not shown. Hits are enriched below; roughly 9.6% of the tested compounds scored in any of these assays.

SMILES	PMI act satM6P	HCT116 PTEN-null	L major viab	bCat KO growth	PMI act
COCCn1c(C)cc(C2=NNC(=Nc3ccccc3F)SC2)c1C	1.9	79.3	-1.6	84.3	1.5
CCOC(=O)C(C(=O)OCC)C(C(=O)OCC)N1CCOCC1 (stereo unspecified)	1	1.7*	100.5*	1.2*	1
CCc1c(C)nc2cc(-c3cc(OC)cc(OC)c3)nn2c1N1CCN(CCN2CCOCC2)CC1	1	63.2	88.4*	70.6	1.1
CC1(C)CC(=O)C=C(NC2=CC3OC(c4ccccc4)OCC3OC2=O)C1 (stereo unspecified)	1.1	103.1	-4.3	95.2	1.1
O=c1[nH]c(/C(=N\O)c2ccccc2)no1	0.8	84.4	-4.2	85.9	0.8
Cc1cccc(N2C(=O)CC(N3CCN(c4cccc(C(F)(F)F)c4)CC3)C2=O)c1 (stereo unspecified)	0.9	83.4	-6.0	84.9	0.8
CN(C)c1ccc(CNC23CC4CC(CC(C4)C2)C3)cc1	x	x	86.5*	x	x
O=C(C1CCCO1)N1CCN(S(=O)(=O)c2ccccc2)CC1 (stereo unspecified)	0.9	92.0	4.2	97.4	1
CCCNC(=O)c1cnc(Sc2ncc(C(F)(F)F)cc2Cl)n1C	1.1	90.7	2.7	106.8	1
CCOC(=O)N1CCN(S(=O)(=O)c2ccc(C(=O)Nc3nc4c(s3)CC(C)CC4)cc2)CC1 (stereo unspecified)	1	1.2*	11.7	1.5*	1
COc1cccc(/C=N/NC(=S)Nc2cccc(C(=O)O)c2)c1	1	x	-6.2	x	1
C=CC(O)(C#CCN(CC)CC)c1ccccc1 (stereo unspecified)	0.9	50.9	-2.8	70.9	0.9
Cc1cc(C)nc(-n2nc(C)cc2NC(=O)CN2CCCC(C)C2)n1 (stereo unspecified)	1	96.1	15.4	87.4	1
COc1cc(CNCC(C)C)c(Br)cc1OCC(=O)NCc1ccccc1	1.2	103.0	95.8*	100.7	1.2
COC(=O)c1nn(-c2nc(-c3ccc(OC)c(OC)c3)cc(C(F)(F)F)n2)cc1[N+](=O)[O-]	0.9	x	7.6	x	0.9
CN(c1ccc(OCC(=O)Nc2nc(-c3ccccc3)cs2)cc1)S(=O)(=O)c1ccc(F)cc1	0.9	57.9	97.2*	59.1	0.9
COC(=O)c1ccc2nc(C)cc(Nc3ccc(N(C)C)cc3)c2c1	1.1	61.7	67.2*	56.2	1.1
COc1cc(NS(=O)(=O)c2ccc(Br)cc2)c(OC)cc1NC(=O)c1ccco1	0.8	81.4	91.2*	81.1	0.8
Cc1c(C(=O)Nc2ccc(OCc3ccccc3)cc2)cccc1[N+](=O)[O-]	1	89.3	-4.4	103.0	0.9
CCN1CCN(C(=S)Nc2cccc(C(F)(F)F)c2)CC1	0.9	99.5	59.9*	93.8	0.9
Cc1c(NC(=O)c2ccc(N3CCCC3)c([N+](=O)[O-])c2)cccc1-c1nc2ccccc2s1	0.9	88.2	71.3*	82.3	0.8
CCOc1ccccc1OCCCCOc1ccccc1F	1	94.0	33.5	99.7	0.9
CC(=O)Nc1nnc(SCc2ccc(C(=O)Nc3ccccc3F)cc2)s1	0.9	x	7.0	x	0.9
C=C1c2cc(C)ccc2NC(=O)N1c1ccccc1	2.9*	93.6	-2.4	85.7	1.8
CCN(CC)C(=O)CC(c1ccc(F)cc1)c1ccc(OC)cc1 (stereo unspecified)	1	88.7	-4.7	83.1	0.9
SMILES	PMI act satM6P	HCT116 PTEN-null	L major viab	bCat KO growth	PMI act
Cc1cc(NC(=O)c2cc3ncc(Br)cn3n2)no1	1	100.2	-3.0	122.6	1
O=C(CSCc1ccc(Br)cc1)NCc1ccccn1	0.9	x	-3.6	x	0.9
COc1ccc(N2CCN(CC(=O)Nc3cccc(S(=O)(=O)N4CCOCC4)c3)CC2)cc1	1	91.0	-5.1	84.4	0.9
CCn1c2ccccc2c2cc(NC(=O)CSc3nnc(-c4cccc(C)c4)o3)ccc21	0.9	26.4	92.0*	25.5	0.9
CC1CCN(C(=O)c2ccc(S(=O)(=O)Cc3ccccc3F)c([N+](=O)[O-])c2)CC1	1	11.1	92.7*	14.1	0.9
N#C/C(=C\c1cn(Cc2ccccc2)c2ccccc12)C(=O)NCc1ccco1	0.8	89.6	51.1*	99.9	0.8
COc1ccccc1N(C)S(=O)(=O)c1ccc(C(=O)NCc2ccc3c(c2)OCO3)cc1	1	x	99.3*	x	1.1
CCCCNc1cnn(-c2ccccc2)c(=O)c1Cl	1.1	x	48.7	x	1.1
O=C(NC(=S)Nc1ccccc1N1CCCC1)c1ccccc1[N+](=O)[O-]	1	73.4	12.2	74.1	0.8
CCOc1ccc(NC(=O)c2nn(-c3ccc(OC)cc3OC)c(=O)c3ccccc23)cc1	1	x	-0.4	x	1
Cc1ccc2nsnc2c1S(=O)(=O)N1CCOCC1	1	101.5	-0.2	88.0	1
O=CN1CC(=O)N(c2ccccc2)c2c([nH]c3ccccc23)C1	0.9	96.4	4.1	90.7	1
CN1CCN(C(=O)CCN2C(=O)/C(=C/c3ccccc3Cl)SC2=S)CC1	0.8	x	100.1*	x	1
CN1CCN(c2ccccc2NC(=O)c2ccc(OCc3ccccc3)cc2)CC1	0.9	6.4	20.2	3.4*	0.9
Cc1cccc(C(=O)NC(=S)Nc2ccc(N3CCOCC3)cc2)c1	0.9	80.4	-5.8	81.9	0.9
COC(=O)C/C=C/[C@@H](C)[C@@H](/C=N/OCC[C@@H]1C=C[C@H](OC(C)=O)[C@@H](COC(C)=O)O1)NS(=O)(=O)c1ccc(C)cc1	1.1	100.7	1.4	98.1	1.1
Cc1ccc(C2c3c(C)nn(-c4ccc([N+](=O)[O-])cc4)c3N=C3C(=O)Nc4ccccc4N32)cc1 (stereo unspecified)	0.8	x	98.6*	x	0.9
O=C(N/N=C/c1cccnc1)C(O)(c1ccccc1)c1ccccc1	1	98.5	-4.0	93.0	1
O=C(c1ccccc1F)c1cc2c(cc1[N+](=O)[O-])OCCO2	0.5	x	-1.1	x	0.8
CCn1c(SCC(=O)Nc2cc(C)on2)nnc1-c1ccc(S(=O)(=O)N2CCCC2)cc1	1	97.2	69.1*	74.9	1
CCOC(=O)C1=C(c2ccccc2)Nc2ncnn2C1c1cc(OC)ccc1OC (stereo unspecified)	0.9	90.4	99.6*	99.3	1
CCC(CO)NCc1ccc(OCC(=O)Nc2cccc(C(F)(F)F)c2)c(OC)c1 (stereo unspecified)	1	89.9	95.1*	88.5	1.1
CCOc1ccc(C2c3cc(OC)c(OC)cc3CC(=O)N2c2ccc(OC)cc2)cc1 (stereo unspecified)	0.9	20.1	80.5*	19.6	1
CC1C/C(=C/c2ccccn2)C(=O)/C(=C/c2ccccn2)C1 (stereo unspecified)	0.9	x	100.4*	x	1.1
N#CCCn1cc(C(=O)O)c(-c2cccs2)n1	1.2	x	-1.8	x	1.2
Cc1cc(/C=N/NC(N)=S)c(C)n1-c1cccc(Cl)c1	1.3	x	94.2*	x	1.3
O=C(NCc1nc2ccccc2[nH]1)C1=C[C@@H](C2CC2)C[C@@H](OCc2ccc(CO)cc2)O1	1	x	11.5	x	1.1
CCc1cc(C(N)=S)ccn1	1.1	x	x	x	1
Cn1c(=N)n(CC(O)c2cccc3ccccc23)c2ccccc21 (stereo unspecified)	1	32.1	101.8*	28.7	1

Screens (PubChem)
